Source: article PMC8569251 (European journal of pharmaceutical sciences : official …, 2020)
Values after ≈ are worked out from the molar mass of the structure shown.

Legend:
[1] = test system: human erythrocytes
[2] = test system: C. albicans yeast; test: Antimicrobial activity; type: cell-based, C. albicans SC5314
[3] = test system: E. coli; test: Antimicrobial activity; type: cell-based; settings: 24 h incubation; MIC100
How it was run: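 E. coli from LB medium, inoculated into LB broth at 10⁵ CFU/mL in 96-well plates with test compound at 1–400 µg/mL. Concentrations re-tested in 1 µg/mL (low MIC) or 5 µg/mL (high MIC) steps. MIC is the lowest concentration giving 100% growth inhibition. Triplicate. Colistin positive control; compound-free culture negative control.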

[4] = test system: C. albicans hyphae (biofilm); test: Inhibition of Candida biofilm; type: cell-based, C. albicans SC5314
[5] = test system: methicillin-resistant Staphylococcus aureus (MRSA) LAC300; test: Antimicrobial activity; type: cell-based; settings: 24 h, read-out: MIC, Bacteria S. aureus
[6] = experimental activities, −log MIC50, QSAR training set

For Triton X-100, the “erythrocyte hemolysis (positive control)” value [1] was 100%.

For `CC(=O)N1CCN(c2ccc(OCC3COC(Cn4ccnc4)(c4ccc(Cl)cc4Cl)O3)cc2)CC1` (stereo not shown) [Ketoconazole, reference compound], the MIC ([2]; 24 h, read-out: MIC, C. albicans Yeast) was 3 µg/mL (≈ 5.65 µM).

For Colistin [reference compound], the “MIC, Bacteria E. coli” value [3] was 5 µg/mL.

With `COc1cc(C=C2SC(=S)NC2=O)ccc1OCc1cccc(C(F)(F)F)c1` [SR7] the hyphae inhibition ([4]; 10 μg/mL) was 90%, the “MIC, C. albicans Hyphae” value ([4]; 24 h incubation, 100% inhibition of biofilm (hyphal) formation (MIC100)) was 10 ± 3 µg/mL (≈ 23.5 µM) and the “pMIC50 Hyphae” value [4, 6] was 4.764 M/L. For the same compound, the “MIC, C. albicans Yeast” value ([2]; 24 h incubation, lowest concentration inhibiting 100% of growth (MIC100)) was 125 ± 10 µg/mL (≈ 294 µM), the “pMIC50 Yeast” value [2, 6] was 3.579 M/L and the “MIC, Bacteria E. coli” value [3] was 100 ± 5 µg/mL (≈ 235 µM).

`CN[C@H](CC(C)C)C(=O)N[C@H]1C(=O)N[C@@H](CC(N)=O)C(=O)N[C@H]2C(=O)N[C@H]3C(=O)N[C@H](C(=O)N[C@H](C(=O)O)c4cc(O)cc(O)c4-c4cc3ccc4O)[C@H](O)c3ccc(c(Cl)c3)Oc3cc2cc(c3O[C@@H]2O[C@H](CO)[C@@H](O)[C@H](O)[C@H]2O[C@H]2C[C@](C)(N)[C@H](O)[C@H](C)O2)Oc2ccc(cc2Cl)[C@H]1O` [Vancomycin] gave an MIC [5] of 3 µg/mL (≈ 2.07 µM).
